Measurements as given in ChEMBL document CHEMBL1156772, “Synthesis, affinity profile and functional activity of potent chiral muscarinic antagonists with a pyrrolidinylfuran structure” (J Med Chem, 2010).

Assays:
[1] = Antagonist activity at muscarinic M1 receptor in New Zealand rabbit vas deferens assessed as effect on electrically-stimulated muscle contraction after 60 mins; format: functional, Oryctolagus cuniculus
[2] = target: T1, Muscarinic acetylcholine receptor M1 (Homo sapiens, UniProt P11229); assay: Displacement of [3H]NMS from human cloned muscarinic M1 receptor expressed in CHO cells by scintillation counting; format: cell-based
T1 sequence (P11229 whole entry): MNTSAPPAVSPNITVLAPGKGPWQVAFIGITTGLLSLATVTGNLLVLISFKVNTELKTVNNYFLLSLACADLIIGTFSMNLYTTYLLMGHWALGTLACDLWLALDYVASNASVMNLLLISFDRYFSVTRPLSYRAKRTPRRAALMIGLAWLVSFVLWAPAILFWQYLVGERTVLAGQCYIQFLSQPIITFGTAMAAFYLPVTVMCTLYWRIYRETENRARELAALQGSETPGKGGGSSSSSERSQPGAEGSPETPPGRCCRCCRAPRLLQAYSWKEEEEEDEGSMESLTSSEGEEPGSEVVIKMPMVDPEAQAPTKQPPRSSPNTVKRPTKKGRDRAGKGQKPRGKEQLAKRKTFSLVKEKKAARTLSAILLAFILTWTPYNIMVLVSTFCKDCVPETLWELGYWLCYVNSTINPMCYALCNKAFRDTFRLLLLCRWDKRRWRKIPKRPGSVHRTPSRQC

[3] = target: T2, Muscarinic acetylcholine receptor M2 (Homo sapiens, UniProt P08172); assay: Displacement of [3H]NMS from human cloned muscarinic M2 receptor expressed in CHO cells by scintillation counting; format: cell-based
T2 sequence (P08172 whole entry): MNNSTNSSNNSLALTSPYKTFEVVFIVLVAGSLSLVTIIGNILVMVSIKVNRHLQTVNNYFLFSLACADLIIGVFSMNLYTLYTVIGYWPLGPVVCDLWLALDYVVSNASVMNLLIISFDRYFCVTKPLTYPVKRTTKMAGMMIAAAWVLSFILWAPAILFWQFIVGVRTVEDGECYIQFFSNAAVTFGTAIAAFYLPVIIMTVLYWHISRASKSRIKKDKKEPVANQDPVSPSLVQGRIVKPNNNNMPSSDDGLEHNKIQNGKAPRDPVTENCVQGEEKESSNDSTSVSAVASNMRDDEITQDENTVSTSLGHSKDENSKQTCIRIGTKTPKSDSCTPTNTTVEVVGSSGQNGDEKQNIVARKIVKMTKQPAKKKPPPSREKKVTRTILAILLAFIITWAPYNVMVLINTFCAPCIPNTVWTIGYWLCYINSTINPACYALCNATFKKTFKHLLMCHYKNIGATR
Summary of the method: (§1)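 Equilibrium radioligand binding in CHO cells expressing the human muscarinic subtype, following the authors' earlier protocol.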

[4] = target: Muscarinic acetylcholine receptor M3 (Homo sapiens, UniProt P20309); assay: Displacement of [3H]NMS from human cloned muscarinic M3 receptor expressed in CHO cells by scintillation counting; format: cell-based
Sequence of Muscarinic acetylcholine receptor M3 (P20309 whole entry): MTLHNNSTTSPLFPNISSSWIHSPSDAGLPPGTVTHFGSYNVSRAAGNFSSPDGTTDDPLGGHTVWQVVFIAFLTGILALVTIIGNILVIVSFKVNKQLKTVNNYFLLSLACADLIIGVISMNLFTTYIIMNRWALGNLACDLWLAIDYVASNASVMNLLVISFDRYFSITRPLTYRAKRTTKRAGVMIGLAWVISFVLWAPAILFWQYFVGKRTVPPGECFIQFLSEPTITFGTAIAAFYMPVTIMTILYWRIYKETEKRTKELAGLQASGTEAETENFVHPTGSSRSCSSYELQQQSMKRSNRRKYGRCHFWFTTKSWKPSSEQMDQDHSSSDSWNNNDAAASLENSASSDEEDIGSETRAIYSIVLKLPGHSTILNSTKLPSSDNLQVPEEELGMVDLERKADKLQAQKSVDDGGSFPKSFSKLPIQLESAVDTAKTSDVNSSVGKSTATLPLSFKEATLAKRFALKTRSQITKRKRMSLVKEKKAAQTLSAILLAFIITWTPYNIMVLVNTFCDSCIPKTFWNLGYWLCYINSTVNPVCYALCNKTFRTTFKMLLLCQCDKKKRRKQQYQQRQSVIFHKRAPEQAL

[5] = target: T3, Muscarinic acetylcholine receptor M4 (Homo sapiens, UniProt P08173); assay: Displacement of [3H]NMS from human cloned muscarinic M4 receptor expressed in CHO cells by scintillation counting; format: cell-based
T3 sequence (P08173 whole entry): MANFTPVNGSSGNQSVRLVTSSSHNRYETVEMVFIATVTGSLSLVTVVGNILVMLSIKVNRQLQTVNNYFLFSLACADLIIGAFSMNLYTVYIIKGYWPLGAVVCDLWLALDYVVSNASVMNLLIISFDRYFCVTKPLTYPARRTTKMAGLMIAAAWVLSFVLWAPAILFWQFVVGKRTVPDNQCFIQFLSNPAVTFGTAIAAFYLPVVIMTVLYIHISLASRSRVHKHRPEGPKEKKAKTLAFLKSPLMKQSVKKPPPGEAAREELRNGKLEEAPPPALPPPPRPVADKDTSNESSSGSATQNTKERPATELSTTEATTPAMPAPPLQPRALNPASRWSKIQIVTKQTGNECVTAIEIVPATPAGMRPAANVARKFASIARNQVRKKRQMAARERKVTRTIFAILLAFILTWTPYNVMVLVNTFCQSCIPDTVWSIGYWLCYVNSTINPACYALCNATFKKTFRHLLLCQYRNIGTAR

[6] = target: T4, Muscarinic acetylcholine receptor M5 (Homo sapiens, UniProt P08912); assay: Displacement of [3H]NMS from human cloned muscarinic M5 receptor expressed in CHO cells by scintillation counting; format: cell-based; summary of the method: as §1
T4 sequence (P08912 whole entry): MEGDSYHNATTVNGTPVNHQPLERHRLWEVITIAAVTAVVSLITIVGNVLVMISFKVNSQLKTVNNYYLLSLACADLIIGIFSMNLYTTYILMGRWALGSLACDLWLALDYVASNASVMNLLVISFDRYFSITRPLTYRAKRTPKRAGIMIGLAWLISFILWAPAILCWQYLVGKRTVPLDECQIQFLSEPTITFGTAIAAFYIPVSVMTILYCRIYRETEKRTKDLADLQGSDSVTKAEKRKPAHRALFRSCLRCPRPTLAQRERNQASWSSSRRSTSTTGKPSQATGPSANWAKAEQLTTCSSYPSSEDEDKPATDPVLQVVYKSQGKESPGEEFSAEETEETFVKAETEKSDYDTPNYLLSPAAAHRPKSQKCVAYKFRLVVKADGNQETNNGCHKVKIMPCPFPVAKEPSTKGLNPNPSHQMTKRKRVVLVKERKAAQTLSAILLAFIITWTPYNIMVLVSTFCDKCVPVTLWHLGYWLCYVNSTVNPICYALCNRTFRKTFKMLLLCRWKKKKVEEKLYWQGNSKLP

[7] = target: T5, Muscarinic receptor 2 (Cavia porcellus) (UniProt Q8VH27); assay: Antagonist activity at muscarinic M2 receptor in guinea pig left atrium assessed as effect on electrically-stimulated inotropic activity after 60 mins; format: functional, tissue-based; details: Cardiac atrium
T5 sequence (whole entry): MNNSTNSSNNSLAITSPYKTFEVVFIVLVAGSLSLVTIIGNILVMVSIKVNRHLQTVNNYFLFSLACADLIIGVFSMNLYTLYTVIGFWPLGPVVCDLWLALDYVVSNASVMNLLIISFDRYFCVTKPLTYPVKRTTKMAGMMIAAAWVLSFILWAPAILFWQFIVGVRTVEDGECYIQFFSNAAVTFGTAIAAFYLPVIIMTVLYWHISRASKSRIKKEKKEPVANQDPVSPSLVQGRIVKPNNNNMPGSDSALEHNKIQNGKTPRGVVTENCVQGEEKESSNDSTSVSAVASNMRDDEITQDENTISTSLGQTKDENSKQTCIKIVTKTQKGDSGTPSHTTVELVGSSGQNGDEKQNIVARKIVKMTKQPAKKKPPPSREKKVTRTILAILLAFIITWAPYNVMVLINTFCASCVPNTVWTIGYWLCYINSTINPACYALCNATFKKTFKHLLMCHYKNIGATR

[8] = target: T6, Muscarinic receptor 4 (Cavia porcellus) (UniProt Q8VH25); assay: Antagonist activity at muscarinic M4 receptor in guinea pig lung strips assessed as effect on isotonic contraction after 60 mins; format: functional
T6 sequence (whole entry): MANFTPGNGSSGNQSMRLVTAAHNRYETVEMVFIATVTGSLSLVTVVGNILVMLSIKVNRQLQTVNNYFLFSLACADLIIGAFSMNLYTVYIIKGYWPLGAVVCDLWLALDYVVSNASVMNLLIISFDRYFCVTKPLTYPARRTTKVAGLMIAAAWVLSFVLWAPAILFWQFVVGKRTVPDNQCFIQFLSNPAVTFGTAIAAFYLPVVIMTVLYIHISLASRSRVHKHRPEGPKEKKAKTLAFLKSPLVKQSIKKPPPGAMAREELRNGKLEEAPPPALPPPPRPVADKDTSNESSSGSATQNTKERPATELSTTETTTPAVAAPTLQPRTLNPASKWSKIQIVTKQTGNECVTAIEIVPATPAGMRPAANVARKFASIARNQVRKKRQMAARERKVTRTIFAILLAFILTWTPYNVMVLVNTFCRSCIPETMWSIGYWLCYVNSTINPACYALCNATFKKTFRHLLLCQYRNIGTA

[9] = target: Muscarinic acetylcholine receptor M3 (Cavia porcellus) (UniProt Q8VH26); assay: Antagonist activity at muscarinic M3 receptor in guinea pig ileum assessed as effect on isotonic tension after 60 mins; format: functional, tissue-based
Sequence of Muscarinic acetylcholine receptor M3 (Cavia porcellus) (Q8VH26 1-587): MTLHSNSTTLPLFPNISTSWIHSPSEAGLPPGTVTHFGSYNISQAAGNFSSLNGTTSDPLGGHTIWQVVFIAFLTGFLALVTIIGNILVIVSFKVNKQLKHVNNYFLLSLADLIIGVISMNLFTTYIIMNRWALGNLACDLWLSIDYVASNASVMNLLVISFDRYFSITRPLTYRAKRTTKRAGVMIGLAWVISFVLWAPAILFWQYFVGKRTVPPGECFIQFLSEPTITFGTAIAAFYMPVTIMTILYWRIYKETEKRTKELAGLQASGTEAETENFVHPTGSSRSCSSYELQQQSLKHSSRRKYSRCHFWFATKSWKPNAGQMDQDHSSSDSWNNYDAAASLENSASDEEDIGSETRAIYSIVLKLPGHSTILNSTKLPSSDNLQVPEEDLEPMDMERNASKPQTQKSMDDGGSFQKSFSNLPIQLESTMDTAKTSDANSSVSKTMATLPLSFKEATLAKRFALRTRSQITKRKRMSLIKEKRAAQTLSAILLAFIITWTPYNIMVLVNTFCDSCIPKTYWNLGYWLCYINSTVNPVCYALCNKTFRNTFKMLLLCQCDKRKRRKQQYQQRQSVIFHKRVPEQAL

Row | SMILES | pKb [1] | Ki [2] [nM] | Ki [3] [nM] | Ki [4] [nM] | Ki [5] [nM] | Ki [6] [nM] | pKb [7] | pKb [8] | pKb [9]
1 | C[N+]1(C)CCCC1c1ccc(C(O)(c2ccccc2)c2ccccc2)o1.[I-] (mixture of isomers) | 8.46 | – | – | – | – | – | – | – | –
2 | C[N+]1(C)CCC[C@H]1c1ccc([C@@](O)(c2ccccc2)C2CCCCC2)o1 | – | 331 | 759 | 513 | 2340 | 871 | 5.92 | < 5 | 6.32
3 | CN1CCC[C@H]1c1ccc([C@](O)(c2ccccc2)C2CCCCC2)o1 | – | 22.9 | 60.3 | 23.4 | 55 | 27.5 | 6.65 | 5.84 | 7.66
4 | CN1CCCC1c1ccc(C(c2ccccc2)C2CCCCC2)o1 (mixture of isomers) | – | 13.5 | 141 | 33.9 | 77.6 | 55 | 5.36 | < 5 | 7.05
5 | C[N+]1(C)CCCC1c1ccc(C(c2ccccc2)c2ccccc2)o1.[I-] (mixture of isomers) | 7.91 | – | – | – | – | – | – | – | –
6 | CN1CCC[C@@H]1c1ccc([C@@](O)(c2ccccc2)C2CCCCC2)o1 | – | 191 | 363 | 324 | 550 | 468 | 6.23 | < 5 | 6.77
7 | C[N+]1(C)CCCC1c1ccc(C(O)(c2ccccc2)c2ccccc2)o1 (racemic) [listing 1 of 2 here] | – | 23.4 | 31.6 | 36.3 | 64.6 | 37.2 | – | – | –
8 | C[N+]1(C)CCCC1c1ccc(C(O)(c2ccccc2)c2ccccc2)o1 (racemic) [listing 2 of 2 here] | – | – | – | – | – | – | 7.08 | 6.2 | 7.6
9 | C[N+]1(C)CCCC1c1ccc(C(O)(c2ccccc2)C2CCCCC2)o1 (mixture of isomers) | – | 2.09 | 10.2 | 7.24 | 15.5 | 11.5 | 7.88 | 5.9 | 8.35
10 | CN1CCCC1c1ccc(C(c2ccccc2)c2ccccc2)o1 (centres undefined) | 6.64 | 42.7 | 64.6 | 85.1 | 158 | 105 | 6.52 | 5.19 | 6.81
11 | C[N+]1(C)CCCC1c1ccc(C(c2ccccc2)C2CCCCC2)o1 (mixture of isomers) | – | 6.61 | 17.4 | 8.91 | 19.5 | 15.5 | 6.21 | 5.69 | 7.88
12 | C[N+]1(C)CCC[C@@H]1c1ccc([C@](O)(c2ccccc2)C2CCCCC2)o1.[I-] | 10.15 | 0.692 | 2.34 | 1.51 | 4.27 | 1.55 | 8.49 | 7.75 | 8.95
13 | C[N+]1(C)CCCC1c1ccc(C(c2ccccc2)c2ccccc2)o1 (racemic) [listing 1 of 2 here] | – | 11.5 | 13.5 | 23.4 | 38 | 31.6 | – | – | –
14 | CN1CCCC1c1ccc(C(O)(c2ccccc2)C2CCCCC2)o1 (mixture of isomers) | – | 1.23 | 6.76 | 7.76 | 14.1 | 7.08 | 6.98 | < 5 | 7.8
15 | C[N+]1(C)CCC[C@@H]1c1ccc([C@@](O)(c2ccccc2)C2CCCCC2)o1 | – | 47.9 | 87.1 | 155 | 372 | 229 | 6.85 | 6.33 | 6.95
16 | CN1CCCC1c1ccc(C(O)(c2ccccc2)c2ccccc2)o1 (racemic) | 6.91 | 35.5 | 29.5 | 95.5 | 105 | 97.7 | 6.92 | < 5 | 6.65
17 | C[N+]1(C)CCCC1c1ccc(C(c2ccccc2)c2ccccc2)o1 (racemic) [listing 2 of 2 here] | – | – | – | – | – | – | 7.09 | < 5 | 7.59
18 | CN1CCC[C@@H]1c1ccc([C@](O)(c2ccccc2)C2CCCCC2)o1 | 9.58 | 1.23 | 4.57 | 1.66 | 3.98 | 3.31 | 7.91 | 5.92 | 8.76
19 | CN1CCC[C@H]1c1ccc([C@@](O)(c2ccccc2)C2CCCCC2)o1 | – | 1230 | 3240 | 1660 | 3090 | 1550 | 5.95 | < 5 | 6.41
20 | C[N+]1(C)CCC[C@H]1c1ccc([C@](O)(c2ccccc2)C2CCCCC2)o1 | – | 9.12 | 20 | 9.33 | 33.1 | 12 | 7.32 | 6.16 | 7.95
